Here are results for three compounds from ChEMBL document CHEMBL1154253, “Synthesis and serotonin transporter activity of sulphur-substituted alpha-alkyl phenethylamines as a new class of anticancer agents” (Eur J Med Chem, 2009).

Converted amounts (≈) assume the structure as drawn.

Series [1] has as its target Sodium-dependent serotonin transporter (Rattus norvegicus, UniProt P31652). The series can be described thus: Inhibition of [3H]5-HT reuptake at rat SERT expressed in HEK293 cells after 2 mins by liquid scintillation counting. The series is classed as cell-based.
The test system of a further series is HEK293. Description: Cytotoxicity against human HEK293 cells after 48 hrs by neutral red assay. Format: cell-based. The note with it: HEK293, 48 h, read-out: pEC50 (converted). In outline:
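Neutral Red uptake: 5 × 10⁴ cells/well grown 24–36 h to sub-confluence, then treated 48 h. Cells incubated 3 ± 1 h with NR dye, washed and solubilised in 50% ethanol–1% acetic acid, and absorbance read at 540 nm (690 nm background). Viability given as % of vehicle-treated cells. pEC50 obtained by sigmoidal regression (Hill slope 1) using 4 concentrations in triplicate on two independent days. SERT-line values compared with parental HEK293 by two-way ANOVA with Bonferroni test. Sodium azide 30 mM and Triton-X 2% as positive controls.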

The test system of the next series is SH-SY5Y. Description: Cytotoxicity against human SH-SY5Y cells after 48 hrs by neutral red assay. Format: functional, cell-based.
For series [2], the system named is MCF7. The series can be described thus: Antiproliferative activity against human MCF7 cells at 50 uM after 24 hrs by alamar blue assay. Format: functional. The gist of the method: (§1)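 Alamar Blue viability: 1–5 × 10⁴ cells/well seeded, drug-treated for the stated time, then 10 µl Alamar Blue added and incubated 4–6 h at 37 °C in the dark. Fluorescence read at ex 544/em 590 nm, medium-only background subtracted, untreated cells = 100% viability. Taxol 10 µM as positive control. Mean ± S.E.M. of six points (triplicate on two independent days).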
A general note: Alamar Blue is a resazurin reagent that responds to reducing activity.

The nature of series [3]: Antiproliferative activity against human MUTU-I cells assessed as cell viability at 50 uM after 24 hrs by alamar blue assay. The series is classed as functional. The note with it: read-out: Activity. In outline:
as §1

Series [4] concerns DG-75. Description: Antiproliferative activity against human DG75 cells assessed as cell viability at 50 uM after 72 hrs by alamar blue assay. Format: functional. The note with it: DG-75, 72 h, read-out: Activity. The gist of the method:
as §1

Series [5] is described as follows: Antiproliferative activity against human MUTU-I cells at 50 uM after 24 hrs by alamar blue assay. The series is classed as functional. The gist of the method:
as §1

For series [6], the system named is DG-75. Description: Antiproliferative activity against human DG75 cells at 50 uM after 72 hrs by alamar blue assay. Format: functional. In outline: as §1
The nature of series [7]: Antiproliferative activity against […] cells at 50 uM after 24 hrs by alamar blue assay. Format: functional, 4T1. The gist of the method: as §1
For another series, the system named is MDA-MB-231. The series can be described thus: Antiproliferative activity against human MDA-MB-231 cells at 50 uM after 24 hrs by alamar blue assay. Format: functional. The gist of the method:
as §1

The subject of series [8] is DG-75. The series can be described thus: Induction of apoptosis in human DG75 cells after 72 hrs by annexin V-propidium iodide staining-based FACS analysis. The series is classed as functional, cell-based. Conditions: DG-75, 72 h.
The nature of series [9]: Induction of apoptosis in human MUTU-I cells after 24 hrs by annexin V-propidium iodide staining-based FACS analysis. The series is classed as functional, cell-based. In general terms: A flow cytometer gives signals particle by particle.
Series [10] relates to HL-60. The series can be described thus: Induction of apoptosis in human HL60 cells after 24 hrs by annexin V-propidium iodide staining-based FACS analysis. The series is classed as functional, cell-based. The note with it: HL-60, 24 h.
For series [11], the system named is DG-75. Description: Induction of apoptosis in human DG75 cells at 10 to 50 uM after 72 hrs by annexin V-propidium iodide staining-based FACS analysis. Format: functional.
Series [12] can be described thus: Induction of apoptosis in human MUTU-I cells at 10 to 50 uM after 24 hrs by annexin V-propidium iodide staining-based FACS analysis. The series is classed as functional.
In series [13] the test system is HL-60. Description: Induction of apoptosis in human HL60 cells at 10 to 50 uM after 24 hrs by annexin V-propidium iodide staining-based FACS analysis. Format: functional.
For series [14], the system named is DG-75. Description: Induction of apoptosis in human DG75 cells at 50 uM after 72 hrs by annexin V-propidium iodide staining-based FACS analysis. Format: functional.
Series [15] concerns PBMC. The series can be described thus: Cytotoxicity against human PBMC at 10 uM after 24 hrs by alamar blue assay. Format: cell-based. In outline:
(§2)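 PBMCs from a healthy donor, separated on Ficoll and resuspended in IMDM with FCS and penicillin/streptomycin. Seeded at 1–5 × 10⁴ cells/200 µl and treated 24 h. Alamar Blue added, fluorescence read at ex 544/em 590 nm, background subtracted, untreated cells = 100% viability. Mean + S.E.M.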

The nature of series [16]: Cytotoxicity against human PBMC assessed as cell viability at 50 uM after 24 hrs by alamar blue assay. The series is classed as cell-based. Conditions: read-out: Activity. In outline:
as §2

In series [17] the test system is MCF7. The series can be described thus: Antiproliferative activity against human MCF7 cells assessed as cell viability at 50 uM after 24 hrs by alamar blue assay. The series is classed as functional. The note with it: MCF7, 24 h, read-out: Activity. The gist of the method: as §1
Series [18] relates to DG-75. Description: Antiproliferative activity against human DG75 cells after 24 to 72 hrs by alamar blue assay. Format: functional, cell-based. In outline: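 Cells seeded at 1–5 × 10⁴ per well and exposed to compound for the stated time. Alamar Blue was then added, followed by 4–6 h incubation at 37 °C in the dark. Fluorescence was read at excitation 544 nm and emission 590 nm. Medium-plus-dye background was subtracted, and untreated cells were set as 100% viability. Readings were in triplicate on two independent days.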

Series [19] in a line: Antiproliferative activity against human MUTU-I cells after 24 hrs by alamar blue assay.
The subject of series [20] is HL-60. The series can be described thus: Antiproliferative activity against human HL60 cells after 24 hrs by alamar blue assay. The series is classed as functional, cell-based. The note with it: HL-60, 24 h.
A short description of series [21]: Induction of apoptosis in human MUTU-I cells at 50 uM after 24 hrs by annexin V-propidium iodide staining-based FACS analysis. Format: functional.
In series [22] the test system is HL-60. Description: Induction of apoptosis in human HL60 cells at 50 uM after 24 hrs by annexin V-propidium iodide staining-based FACS analysis. Format: functional.
Series [23] has as its system PBMC. Description: Cytotoxicity against human PBMC at 50 uM after 24 hrs by alamar blue assay. Format: cell-based. In outline:
as §2

Sequence of Sodium-dependent serotonin transporter (P31652 whole entry): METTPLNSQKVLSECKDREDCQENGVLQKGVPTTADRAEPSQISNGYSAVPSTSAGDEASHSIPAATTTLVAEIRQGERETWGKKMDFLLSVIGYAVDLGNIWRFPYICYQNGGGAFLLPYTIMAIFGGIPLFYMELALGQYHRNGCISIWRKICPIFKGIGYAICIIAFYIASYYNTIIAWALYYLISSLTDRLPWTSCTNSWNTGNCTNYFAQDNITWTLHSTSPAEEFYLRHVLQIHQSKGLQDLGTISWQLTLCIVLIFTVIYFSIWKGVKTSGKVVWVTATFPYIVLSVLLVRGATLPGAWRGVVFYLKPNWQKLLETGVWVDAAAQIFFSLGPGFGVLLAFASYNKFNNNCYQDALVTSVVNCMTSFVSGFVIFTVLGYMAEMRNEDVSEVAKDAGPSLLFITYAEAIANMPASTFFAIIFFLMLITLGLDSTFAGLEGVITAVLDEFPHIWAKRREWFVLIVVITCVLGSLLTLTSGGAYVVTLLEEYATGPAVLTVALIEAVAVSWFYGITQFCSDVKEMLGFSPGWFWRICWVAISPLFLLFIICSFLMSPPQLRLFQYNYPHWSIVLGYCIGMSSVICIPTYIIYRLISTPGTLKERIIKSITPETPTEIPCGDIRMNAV

Regarding `CC(N)Cc1ccc(Sc2ccccc2)cc1` (stereo not given), half-maximal inhibition in series [1] (IC50) was put at 14.3 µM. In addition, the EC50 is 2.75 µM in the series on HEK293; 1 µM in the series with SH-SY5Y (read-out: EC50); 13.2 µM in the series with SH-SY5Y (read-out: pEC50 (converted)); 23.7 µM in the series with DG-75 [8]; 14.2 µM in series [9]; 19.6 µM in the series on HL-60 [10]. The Activity in the series with MCF7 [2] was 40%; in series [5], 90%; in the series with DG-75 [6] it was 90%; in [7], 90%; in the series on MDA-MB-231 it was 90%; with DG-75 [11], 40%. In addition, the Activity in series [12] is reported as 40%; in the series with HL-60 [13], 40%; in the series with DG-75 [14] it was 40%; in the series with PBMC [15], “Non-toxic”. Also, the viability at 50 µM was 10% in series [3], 10% in the series with DG-75 [4] and below 10% in the series on MCF7 [17]. Moreover, the viability at 24 h, 50 µM in [16] is 50%.
Take `CC(=O)O[C@H]1C(=O)[C@@]2(C)[C@H]([C@H](OC(=O)c3ccccc3)[C@]3(O)C[C@H](OC(=O)[C@H](O)[C@@H](NC(=O)c4ccccc4)c4ccccc4)C(C)=C1C3(C)C)[C@]1(OC(C)=O)CO[C@@H]1C[C@@H]2O` [PACLITAXEL]: the IC50 in the series with DG-75 [18] was 0.01 µM; in series [19], 0.01 µM; in the series on HL-60 [20], 4 ng/mL (≈ 4.68 nM).
As to `CCC(N)c1ccc(SC)cc1` (stereo not given), in [1], the IC50 was above 25 µM. Besides, the EC50 with HEK293 was 3.16 µM; in the series on SH-SY5Y (read-out: pEC50 (converted)), 19.5 µM; in the series with DG-75 [8], 33.8 µM; in [9], 21 µM; with HL-60 [10] it was 29.5 µM. Besides, the Activity is given as 40% with DG-75 [14]; 40% in series [21]; 40% with HL-60 [22]; “Non-toxic” with PBMC [15]; “Non-toxic” in the series with PBMC [23].

As usually defined, the IC50 is the point on the concentration scale where inhibition reaches its midpoint. A lower IC50 goes with inhibition by little substance.
